Data set [1] deals with Metabotropic glutamate receptor 3 (Rattus norvegicus, UniProt P31422). Kind of data set: Negative allosteric modulation of rat mGlu3 receptor assessed as calcium mobilization by cell based fluorescence assay. The data set is classed as functional. In outline:
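Cell line stably expressing rat mGlu3 with the promiscuous G-protein Gα15. Calcium mobilization with fluorescence read-out, inhibition of the glutamate response. Full concentration-response curves, top concentration 30 μM. % Glu Max is the response with 30 μM test compound as a percentage of the maximal response to 100 μM glutamate. Values averaged over n-3.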
For orientation: Calcium assays in cells follow changes in intracellular calcium, usually with a dye or a luminescent sensor.

The target of data set [2] is Metabotropic glutamate receptor 5 (Rattus norvegicus) (UniProt P31424). Kind of data set: Negative allosteric modulation of rat mGlu5 receptor assessed as calcium mobilization by cell based fluorescence assay. The data set is classed as functional.
For data set [3], the target named is Metabotropic glutamate receptor 3 (Rattus norvegicus) (UniProt P31422). Kind of data set: Negative allosteric modulation of rat mGlu3 receptor assessed as amplitude response at 30 uM relative to glutamate. In outline: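 Calcium mobilization in cell line stably expressing rat mGlu3 with promiscuous Gα15; fluorescence read-out; amplitude of glutamate response with 30 μM test compound expressed as percentage of maximal response (100 μM glutamate); average of n = 3.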

The subject of data set [4] is Plasma. Kind of data set: Fraction unbound in rat plasma. The data set is classed as ADME, cell-free.
Data set [5] deals with Metabotropic glutamate receptor 5 (Rattus norvegicus, UniProt P31424). Kind of data set: Modulation of rat mGlu5 receptor assessed as calcium mobilization by cell based fluorescence assay. The data set is classed as functional. Summed up: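 Calcium mobilization assay with fluorescence read-out in cells expressing mGlu5; full concentration-response curves; % Glu Max is the amplitude of response with 30 μM test compound as a percentage of the maximal response to 100 μM glutamate; values averaged over n-3.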

Data set [6] addresses Metabotropic glutamate receptor 5 (Rattus norvegicus) (UniProt P31424). Kind of data set: Modulation of rat mGlu5 receptor assessed as assessed as calcium mobilization at 30 uM by cell based fluorescence assay. The data set is classed as functional.
Data set [7] shares this target. Description: Positive allosteric modulation of rat mGlu5 receptor assessed as calcium mobilization by cell based fluorescence assay. The data set is classed as functional.

One may read the IC50 as the concentration that inhibits the measured activity by half. The EC50 is the midpoint of the concentration-response curve.

Activity calls are given as the source filed them. The calls are words filed in the database; no cut-off is given here.

Metabotropic glutamate receptor 5 (Rattus norvegicus), sequence (P31424 21-1203 limits assumed): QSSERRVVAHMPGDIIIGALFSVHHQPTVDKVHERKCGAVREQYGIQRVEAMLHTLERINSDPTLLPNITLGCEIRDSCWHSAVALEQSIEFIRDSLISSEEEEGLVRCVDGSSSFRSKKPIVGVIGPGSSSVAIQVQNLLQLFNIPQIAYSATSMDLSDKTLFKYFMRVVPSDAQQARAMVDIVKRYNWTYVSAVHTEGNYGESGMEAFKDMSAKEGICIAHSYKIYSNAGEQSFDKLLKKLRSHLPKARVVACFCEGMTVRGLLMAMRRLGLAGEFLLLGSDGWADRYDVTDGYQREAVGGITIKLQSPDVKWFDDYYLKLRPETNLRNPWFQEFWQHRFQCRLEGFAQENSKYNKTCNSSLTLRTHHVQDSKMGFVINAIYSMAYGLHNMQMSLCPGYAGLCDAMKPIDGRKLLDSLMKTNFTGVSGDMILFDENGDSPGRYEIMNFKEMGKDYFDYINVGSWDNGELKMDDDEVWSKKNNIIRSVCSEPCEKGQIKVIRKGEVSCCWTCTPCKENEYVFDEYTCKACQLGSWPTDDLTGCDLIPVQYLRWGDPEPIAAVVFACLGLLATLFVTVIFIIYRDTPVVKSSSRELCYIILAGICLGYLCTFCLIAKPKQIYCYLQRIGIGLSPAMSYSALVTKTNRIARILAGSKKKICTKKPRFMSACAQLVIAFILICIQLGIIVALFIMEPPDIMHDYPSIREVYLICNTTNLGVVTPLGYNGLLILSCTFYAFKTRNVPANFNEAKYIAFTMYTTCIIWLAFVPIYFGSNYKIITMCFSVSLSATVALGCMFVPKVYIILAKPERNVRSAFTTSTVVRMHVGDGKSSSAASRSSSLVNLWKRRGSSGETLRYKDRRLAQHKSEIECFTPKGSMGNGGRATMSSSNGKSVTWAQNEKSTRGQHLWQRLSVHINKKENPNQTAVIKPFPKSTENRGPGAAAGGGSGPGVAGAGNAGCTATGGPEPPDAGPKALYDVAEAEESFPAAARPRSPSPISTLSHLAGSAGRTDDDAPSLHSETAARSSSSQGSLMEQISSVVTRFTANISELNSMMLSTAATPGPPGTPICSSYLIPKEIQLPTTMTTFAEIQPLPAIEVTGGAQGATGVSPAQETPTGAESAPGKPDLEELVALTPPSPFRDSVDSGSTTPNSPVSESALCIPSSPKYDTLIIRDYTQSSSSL
Metabotropic glutamate receptor 3, sequence (P31422 whole entry): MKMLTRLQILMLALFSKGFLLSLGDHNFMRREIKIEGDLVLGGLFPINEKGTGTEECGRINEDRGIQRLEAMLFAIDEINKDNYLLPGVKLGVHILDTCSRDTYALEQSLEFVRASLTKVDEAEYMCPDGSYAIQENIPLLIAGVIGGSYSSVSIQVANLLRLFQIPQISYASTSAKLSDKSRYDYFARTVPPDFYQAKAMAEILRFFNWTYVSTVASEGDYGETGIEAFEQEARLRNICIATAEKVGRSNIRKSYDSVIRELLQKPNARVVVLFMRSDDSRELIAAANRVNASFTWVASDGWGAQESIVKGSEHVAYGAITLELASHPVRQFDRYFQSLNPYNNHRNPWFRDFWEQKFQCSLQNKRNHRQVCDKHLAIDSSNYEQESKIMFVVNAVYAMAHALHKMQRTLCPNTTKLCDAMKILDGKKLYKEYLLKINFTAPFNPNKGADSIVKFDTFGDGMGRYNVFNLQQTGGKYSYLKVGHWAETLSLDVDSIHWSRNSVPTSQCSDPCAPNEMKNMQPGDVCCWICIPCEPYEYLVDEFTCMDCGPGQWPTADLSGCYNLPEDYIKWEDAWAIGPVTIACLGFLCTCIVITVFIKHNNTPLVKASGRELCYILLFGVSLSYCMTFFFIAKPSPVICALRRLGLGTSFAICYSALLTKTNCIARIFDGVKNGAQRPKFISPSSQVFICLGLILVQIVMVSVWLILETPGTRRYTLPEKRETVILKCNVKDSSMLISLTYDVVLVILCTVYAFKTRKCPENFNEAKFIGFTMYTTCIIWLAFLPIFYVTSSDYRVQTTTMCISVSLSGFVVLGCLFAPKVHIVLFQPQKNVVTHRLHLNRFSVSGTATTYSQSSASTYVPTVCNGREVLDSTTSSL
Metabotropic glutamate receptor 3 (Rattus norvegicus), sequence (P31422 23-879 limits assumed): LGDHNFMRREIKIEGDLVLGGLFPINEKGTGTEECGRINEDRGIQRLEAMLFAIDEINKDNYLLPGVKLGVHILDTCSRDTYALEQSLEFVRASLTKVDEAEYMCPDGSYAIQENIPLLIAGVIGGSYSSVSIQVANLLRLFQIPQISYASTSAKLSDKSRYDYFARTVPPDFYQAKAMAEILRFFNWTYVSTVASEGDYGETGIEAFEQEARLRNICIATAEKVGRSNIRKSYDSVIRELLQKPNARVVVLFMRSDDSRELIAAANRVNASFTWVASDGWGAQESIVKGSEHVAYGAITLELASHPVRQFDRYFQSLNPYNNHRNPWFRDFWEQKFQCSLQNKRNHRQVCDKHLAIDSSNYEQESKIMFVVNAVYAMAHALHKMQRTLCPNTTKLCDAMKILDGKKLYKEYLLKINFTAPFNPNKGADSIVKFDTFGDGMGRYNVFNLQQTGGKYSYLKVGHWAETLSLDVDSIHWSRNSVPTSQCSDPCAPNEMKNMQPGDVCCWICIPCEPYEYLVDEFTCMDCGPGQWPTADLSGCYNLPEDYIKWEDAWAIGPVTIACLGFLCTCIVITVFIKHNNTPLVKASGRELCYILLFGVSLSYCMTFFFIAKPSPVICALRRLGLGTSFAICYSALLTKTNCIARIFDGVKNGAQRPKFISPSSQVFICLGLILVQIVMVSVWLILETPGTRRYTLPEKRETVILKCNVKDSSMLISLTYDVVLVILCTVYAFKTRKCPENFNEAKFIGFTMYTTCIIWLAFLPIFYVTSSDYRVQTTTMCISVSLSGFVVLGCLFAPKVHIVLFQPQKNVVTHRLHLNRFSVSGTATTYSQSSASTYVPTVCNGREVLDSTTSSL
Metabotropic glutamate receptor 5, sequence (P31424 whole entry): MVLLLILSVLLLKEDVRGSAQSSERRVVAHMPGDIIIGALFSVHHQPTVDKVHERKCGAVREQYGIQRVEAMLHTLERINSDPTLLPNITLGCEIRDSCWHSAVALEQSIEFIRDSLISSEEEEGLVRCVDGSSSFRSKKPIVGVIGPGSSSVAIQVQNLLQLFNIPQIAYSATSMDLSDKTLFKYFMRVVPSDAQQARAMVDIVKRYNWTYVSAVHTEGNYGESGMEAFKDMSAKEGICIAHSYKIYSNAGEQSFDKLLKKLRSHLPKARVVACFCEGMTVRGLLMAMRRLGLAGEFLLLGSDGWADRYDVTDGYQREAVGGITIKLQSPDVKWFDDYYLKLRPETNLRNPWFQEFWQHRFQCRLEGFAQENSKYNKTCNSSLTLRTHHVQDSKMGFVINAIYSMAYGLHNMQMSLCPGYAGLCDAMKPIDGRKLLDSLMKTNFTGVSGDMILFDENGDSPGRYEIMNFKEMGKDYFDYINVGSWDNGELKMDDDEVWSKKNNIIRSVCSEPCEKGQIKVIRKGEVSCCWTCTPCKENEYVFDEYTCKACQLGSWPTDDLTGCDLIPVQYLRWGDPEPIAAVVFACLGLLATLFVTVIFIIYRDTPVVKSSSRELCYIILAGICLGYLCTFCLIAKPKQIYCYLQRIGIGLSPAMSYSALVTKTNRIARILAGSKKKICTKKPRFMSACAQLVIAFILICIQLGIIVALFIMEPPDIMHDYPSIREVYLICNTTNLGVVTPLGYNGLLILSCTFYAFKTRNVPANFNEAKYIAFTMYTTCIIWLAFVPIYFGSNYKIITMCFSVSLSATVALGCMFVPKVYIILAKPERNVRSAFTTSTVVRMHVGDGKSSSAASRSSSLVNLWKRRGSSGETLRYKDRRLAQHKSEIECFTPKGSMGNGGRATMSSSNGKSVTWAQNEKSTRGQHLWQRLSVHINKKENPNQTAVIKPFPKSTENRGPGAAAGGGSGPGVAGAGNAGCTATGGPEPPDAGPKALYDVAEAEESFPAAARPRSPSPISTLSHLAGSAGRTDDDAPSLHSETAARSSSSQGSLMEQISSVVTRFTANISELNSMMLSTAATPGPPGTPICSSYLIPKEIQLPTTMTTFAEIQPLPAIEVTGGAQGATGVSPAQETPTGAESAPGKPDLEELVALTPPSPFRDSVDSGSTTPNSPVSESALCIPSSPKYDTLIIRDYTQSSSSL

Regarding `C[C@@H]1CN(c2ccccc2F)C(=O)c2cc(COc3ccc(F)cn3)nn21`, the IC50 in data set [1] was determined as 162 nM. In data set [2], the result was Active. Also, the Activity amounted to 1.53% in data set [3] and 29.1% in data set [6]. Further, the Fu in data set [4] is listed as 0.098. Further, the EC50 in data set [5] was over 10000 nM.
Consider `COc1ccccc1N1C[C@@H](C)n2nc(COc3ccc(F)cn3)cc2C1=O`, for which the IC50 in data set [1] is 339 nM. Besides, the outcome in data set [2] was Active. The Activity was 1.49% in data set [3] and 3.28% in data set [6]. The 50% effective concentration (EC50) in data set [5] is 301 nM.
In the same order, the values of `COc1cccc(N2C[C@@H](C)n3nc(COc4ccc(F)cn4)cc3C2=O)c1` are 198 nM, “Active”, 1.02%, 59.7% and over 10000 nM.
On to `C[C@@H]1CN(c2cccc(F)c2F)C(=O)c2cc(COc3ccc(F)cn3)nn21`, for which, in data set [1], the IC50 stood at 184 nM. The result in data set [2] was Active. Also, the values for the Activity in data set [3] and in data set [6] were 2.15% and 21%, respectively. This molecule also registered a Fu in data set [4] of 0.092. The EC50 in data set [5] stood at 2110 nM.
As to `C[C@@H]1CN(c2ccc(F)cc2)C(=O)c2cc(COc3cc(C(F)(F)F)ccn3)nn21`, in data set [1], the IC50 was 1670 nM. In data set [2], the result was Active. For the same molecule, the Activity worked out at 1.62% in data set [3] and 12.9% in data set [6]. Further, the EC50 in data set [5] was over 10000 nM.
The like results for `Cc1ccccc1N1C[C@@H](C)n2nc(COc3ccc(F)cn3)cc2C1=O` were, in that order, 346 nM, “Active”, 1.72%, 35.8% and over 10000 nM.
The like results for `COc1ccccc1N1C[C@@H](C)n2nc(COc3ccc(Cl)cn3)cc2C1=O` were, in that order, 690 nM, “Active”, 1.29%, 58.5% and over 10000 nM.
`C[C@@H]1CN(c2cnccc2F)C(=O)c2cc(COc3ccc(Cl)cn3)nn21`: the IC50 in data set [1] was 482 nM. In addition, the Activity in data set [3] turned out to be 1.45%. This molecule also had a Fu in data set [4] of 0.085. Besides, the EC50 in data set [5] was over 30000 nM.
As for `COc1ccnc(OCc2cc3n(n2)[C@H](C)CN(c2ccc(F)cc2)C3=O)c1`, the half-inhibitory concentration (IC50) in data set [1] was 3690 nM. Besides, the result in data set [2] was Active. In addition, the Activity in data set [3] was -0.18%; in data set [6], 54.7%. For the same molecule, the concentration giving a half-maximal response (EC50) in data set [5] is over 10000 nM.
In the same order, the values of `C[C@@H]1CN(c2ccccn2)C(=O)c2cc(COc3ccc(F)cn3)nn21` are 915 nM, “Active”, 0.96%, 3.71% and 3520 nM.
Turning to `C[C@@H]1CN(c2cccc(F)c2)C(=O)c2cc(COc3ccc(F)cn3)nn21`, in data set [1], the IC50 was 192 nM. Besides, the result in data set [2] was Active. The Activity in data set [3] is 1.44%; in data set [6], 9.71%. Besides, the Fu in data set [4] is reported as 0.094. Further, the 50% effective concentration (EC50) in data set [5] is 2720 nM.
As for `Cc1ccc(N2C[C@@H](C)n3nc(COc4ccc(F)cn4)cc3C2=O)cc1`, the IC50 in data set [1] worked out at 269 nM. Further, the result in data set [2] was Active. For the same molecule, the Activity is 1.04% in data set [3] and 54.8% in data set [6]. In addition, the EC50 in data set [5] was over 10000 nM.
The like results for `Cc1cccc(OCc2cc3n(n2)[C@H](C)CN(c2ccc(F)cc2)C3=O)n1` were, in that order, 2370 nM, “Active”, 1.12%, 2.47% and 2250 nM.
As for `C[C@@H]1CN(c2c(F)cccc2F)C(=O)c2cc(COc3ccc(F)cn3)nn21`, in data set [1], the IC50 was 181 nM. Also, the result in data set [2] was Active. Moreover, the values for the Activity in data set [3] and in data set [6] were 1.49% and 50.8%, respectively. The molecule also had a Fu in data set [4] of 0.064. Moreover, the EC50 in data set [5] is 1230 nM.
`Cc1cccc(OCc2cc3n(n2)[C@H](C)CN(c2ccc(F)cc2)C3=O)c1`: in data set [1], the IC50 was 1440 nM. In addition, the result in data set [2] was Active. Besides, the Activity in data set [3] stood at 2.35%; in data set [6], 39.7%. Further, in data set [5], the EC50 was over 10000 nM.
For `C[C@@H]1CN(c2ccccn2)C(=O)c2cc(COc3ccc(Cl)cn3)nn21`, the IC50 in data set [1] turned out to be 328 nM. In addition, in data set [3], the Activity turned out to be 1.07%. The Fu in data set [4] is recorded as 0.051. Besides, the EC50 in data set [5] is over 30000 nM.
With `C[C@@H]1CN(c2ccc(F)cn2)C(=O)c2cc(COc3ccc(Cl)cn3)nn21`, in data set [1], the IC50 was found to be 260 nM. For the same molecule, the values for the Activity in data set [3] and in data set [6] were 2.44% and 47.9%, respectively. Moreover, the EC50 in data set [5] was over 10000 nM. Moreover, in data set [7], the result was Active.
In the same order, the values of `COc1cccc(N2C[C@@H](C)n3nc(COc4ccc(Cl)cn4)cc3C2=O)c1` are 313 nM, 2%, 78%, 5070 nM and “Active”.
As for `Cc1cccc(N2C[C@@H](C)n3nc(COc4ccc(F)cn4)cc3C2=O)c1`, the IC50 in data set [1] turned out to be 216 nM. For the same molecule, in data set [2], the result was Active. The Activity was 1.93% in data set [3] and 36.6% in data set [6]. In data set [4], this molecule gave a Fu of 0.051. For the same molecule, the EC50 in data set [5] was over 10000 nM.
For the molecule `C[C@@H]1CN(c2ccc(F)cc2)C(=O)c2cc(COc3ccc(F)cc3F)nn21`, in data set [1], the IC50 is 417 nM. For the same molecule, the Activity in data set [3] amounted to 1.7%; in data set [6] it was 82.3%. Besides, the 50% effective concentration (EC50) in data set [5] is 307 nM. In addition, the outcome in data set [7] was Active.
As for `C[C@@H]1CN(c2ccc(F)cn2)C(=O)c2cc(COc3ccc(F)cn3)nn21`, the IC50 in data set [1] amounted to 349 nM. For the same molecule, the result in data set [2] was Active. Moreover, the Activity in data set [3] was found to be 1.31%; in data set [6], 7%. Moreover, in data set [5], the EC50 came to 9740 nM.
On to `Cc1ccccc1OCc1cc2n(n1)[C@H](C)CN(c1ccc(F)cc1)C2=O`, for which the IC50 in data set [1] came to 721 nM. Moreover, the Activity in data set [3] was determined as 1.56%; in data set [6] it was 83.7%. Further, in data set [5], the EC50 turned out to be 1500 nM. Further, in data set [7], the result was Active.
On to `C[C@@H]1CN(c2cccc(Cl)c2)C(=O)c2cc(COc3ccc(F)cn3)nn21`, for which the IC50 in data set [1] was 145 nM. In addition, the result in data set [2] was Active. The Activity in data set [3] came out at 2.3%; in data set [6] it was 19.2%. In data set [4], this molecule displayed a Fu of 0.034. In addition, the EC50 in data set [5] amounted to 1850 nM.
As for `C[C@@H]1CN(c2ccccc2C#N)C(=O)c2cc(COc3ccc(Cl)cn3)nn21`, the IC50 in data set [1] came to 429 nM. Besides, the values for the Activity in data set [3] and in data set [6] were 1.64% and 38.1%, respectively. Besides, the EC50 in data set [5] was found to be 4970 nM. For the same molecule, the result in data set [7] was Active.
In the same order, the values of `C[C@@H]1CN(c2ccc(F)cc2)C(=O)c2cc(COc3ccc(Cl)cc3)nn21` are 1170 nM, 1.86%, 81.8%, 604 nM and “Active”.
`C[C@@H]1CN(c2ccc(F)cc2)C(=O)c2cc(COc3cccc(Cl)c3)nn21`: the IC50 in data set [1] was found to be 1620 nM. In data set [2], the result was Active. Besides, the Activity in data set [3] is 1.96%; in data set [6], 32.8%. Moreover, the EC50 in data set [5] is over 10000 nM.
With `Cc1cccc(N2C[C@@H](C)n3nc(COc4ccc(Cl)cn4)cc3C2=O)c1`, the IC50 in data set [1] was found to be 392 nM. Further, the Activity in data set [3] stood at 1.71%; in data set [6] it was 69.9%. For the same molecule, in data set [5], the EC50 was 3600 nM. The result in data set [7] was Active.
For `C[C@@H]1CN(c2cccc(F)n2)C(=O)c2cc(COc3ccc(Cl)cn3)nn21`, the IC50 in data set [1] came out at 294 nM. Also, the outcome in data set [2] was Active. In addition, the Activity in data set [3] stood at 1.75%; in data set [6] it was 24.8%. In addition, in data set [5], the EC50 was over 10000 nM.
For the molecule `C[C@@H]1CN(c2ccc(F)cc2)C(=O)c2cc(COc3ccccc3Cl)nn21`, in data set [1], the IC50 was 532 nM. Also, the Activity in data set [3] is 1.63%; in data set [6], 84.4%. Moreover, in data set [5], the EC50 amounted to 419 nM. The result in data set [7] was Active.
Regarding `C[C@@H]1CN(c2cccnc2)C(=O)c2cc(COc3ccc(F)cn3)nn21`, in data set [1], the IC50 came to 436 nM. Besides, the outcome in data set [2] was Active. In addition, the Activity in data set [3] is 0.64%; in data set [6], 46.3%. The EC50 in data set [5] was over 10000 nM.
The like results for `Cc1ccnc(OCc2cc3n(n2)[C@H](C)CN(c2ccc(F)cc2)C3=O)c1` were, in that order, 2090 nM, “Active”, 0.86%, 46.9% and over 10000 nM.
With `C[C@@H]1CN(c2cccc(F)c2F)C(=O)c2cc(COc3ccc(Cl)cn3)nn21`, the IC50 in data set [1] came to 852 nM. In addition, the Activity in data set [3] worked out at 0.33%; in data set [6], 36.1%. In data set [5], the EC50 was 6680 nM. Also, in data set [7], the outcome was Active.

These data come from ChEMBL document CHEMBL3616441, “Discovery of a Selective and CNS Penetrant Negative Allosteric Modulator of Metabotropic Glutamate Receptor Subtype 3 with Antidepressant and Anxiolytic Activity in Rodents” (J Med Chem, 2015).
